Bioassay records: PubChem, several laboratories
Only some compounds are listed: those with a hit (about 1.5% of all), similar ones and a draw of the others.
LANA-H2A inh = blockers of LANA interaction with H2A/H2B – biochemical, FP readout, HTS, primary screen. cell-free LANA-H2A/H2B peptide, fluorescence polarization. inhibition, % (test concentration not listed). Protein LANA1 (Human herpesvirus 8 type P (isolate GK18)), Q9QR71. hit rate 0.6% among 320,000; in the data active = inhibition mostly above about 10%, no sharp cut-off; inactive = mostly below about 6.7%
EBNA-1 inhibitor = EBNA-1 DNA-binding inhibitors, primary screen, biochemical, fluorescence polarization; inhibition, % at 14.8 µM; hit rate 0.34% among 300,000; AID 1950, 2009; in the data active = inhibition above about 28%
HNF4A DNA FP = change in binding of human HNF4A to DNA, primary screen, biochemical, fluorescence polarization, FITC-DNA. AID 1224865, 2016. Hepatocyte nuclear factor 4-alpha (Homo sapiens), P41235. 1 h. activity change, % at 10 µM. hit rate 0.3% among 360,000; in the data active = activity change above about 30%, passing the limit was not always enough
CSN inh = inhibitors of CSN-mediated cullin deneddylation, primary screen, biochemical, fluorescence polarization, uHTS; hit rate 0.38% among 360,000; AID 651999, 2013; COP9 signalosome complex subunit 5 (Homo sapiens), Q92905; inhibition, % at 12.5 µM; Purified CSN, SCF-Nedd8-OG deneddylation;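 active = pattern-corrected inhibition above about 35%, with an unprinted fluorescence ratio check between 0.5 and 1.5, limit read from the data, passing the limit was not always enough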;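 also: 0% = enzyme with substrate and 100% = substrate without enzyme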
Target sequence (Q92905 whole entry, looked up, one chain of several): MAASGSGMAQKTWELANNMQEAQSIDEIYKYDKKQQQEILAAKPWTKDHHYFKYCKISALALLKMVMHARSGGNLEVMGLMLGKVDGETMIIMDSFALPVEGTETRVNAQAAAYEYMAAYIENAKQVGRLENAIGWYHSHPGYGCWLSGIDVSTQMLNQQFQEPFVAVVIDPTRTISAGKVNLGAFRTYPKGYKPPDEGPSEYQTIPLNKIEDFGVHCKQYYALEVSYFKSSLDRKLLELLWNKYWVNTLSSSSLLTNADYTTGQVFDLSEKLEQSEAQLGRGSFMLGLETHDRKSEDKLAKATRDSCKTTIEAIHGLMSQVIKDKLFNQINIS
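Schedule: reaction 90 min, room temperature / Assay system: HEK293T-derived human Csn5 enzyme / Input: Csn5 at 0.24 nM final / Measure: inhibition of Csn5 cleavage, % / Control set: substrate-only high control, full reaction low control / Technique: fluorescence polarization of the substrate / Buffer or medium: Tris/NaCl/DTT buffer, pH 7.5 / Reagent: SCFSkp2-Nedd8OG substrate at 10 nM final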
ZTA DNA inh = counter-screen for EBNA-1 inhibitors: inhibitors of Epstein-Barr virus ZTA | P03206 | hit rate 0.15% among 320,000 | inhibition, % at 11 µM | ZTA-DNA binding, fluorescence polarization; in the data active = inhibition above about 33%
Target sequence (P03206 whole entry, looked up): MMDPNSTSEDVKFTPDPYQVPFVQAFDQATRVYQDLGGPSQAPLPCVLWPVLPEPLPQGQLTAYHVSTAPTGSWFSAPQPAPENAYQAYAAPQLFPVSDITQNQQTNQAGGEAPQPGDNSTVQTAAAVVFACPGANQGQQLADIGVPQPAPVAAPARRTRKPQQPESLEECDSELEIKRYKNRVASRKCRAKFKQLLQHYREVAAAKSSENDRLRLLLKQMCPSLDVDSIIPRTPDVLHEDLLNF
A1 inh = caspase 3/7 activation in MEF A1-2A-BIM cells, primary screen, A1 inhibitor project, cell-based, luminescence, HTS; Caspase-Glo 3/7 luminescence, 3 h; percent of clofoctol response, vehicle zero; caspase activation, % (test concentration not listed); hit rate 0.066% among 330,000; AID 2462, 2010;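 active = over half of replicate activation scores above 10%, or exactly half above 10 with the replicate mean above 10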
EBNA-1 inh conf = EBNA-1 DNA-binding inhibitors, retest, confirmation, biochemical, fluorescence polarization, triplicate | hit rate 35% among 830 | inhibition, % at 14.8 µM | Recombinant EBNA-1 DBD, Cy5-DNA fluorescence polarization | shares compounds with EBNA-1 inhibitor;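 active = mean inhibition across replicates above a set limit taken from the earlier primary screen, cut at about 28% in these data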;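 also: plate controls were EBNA-1 protein with DMSO for no effect and wells lacking EBNA-1 for full effect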
ZTA DNA inh trip = EBV Zta DNA binding inhibitors, counter-screen for EBNA-1 inhibitor project, biochemical, fluorescence polarization, triplicate; shares compounds with EBNA-1 inhibitor; 830 tested, under 10 active; Zta-ZRE DNA binding, Cy5 fluorescence polarization; AID 2328, 2010; inhibition, % at 11.1 µM;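 active = mean inhibition over triplicates above a set limit taken from the primary EBNA-1 screen, cut at about 37% in these data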;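 also: purified full length Zta protein with Cy5 labeled ZRE DNA probe; 0% = Zta with DMSO and 100% = wells lacking Zta protein; inhibitors lower polarization by freeing the labeled DNA probe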
An asterisk follows results filed as active.

How did CCc1nc2c(OCc3cc(Cl)cc(Cl)c3)cccn2c1N(C)C(=O)c1ccc(OC)cc1 do in these assays?
HNF4A DNA FP: 1; CSN inh: -1

How did Cc1nc(SCC#N)c2c3c(sc2n1)CCC3 do in these assays?
LANA-H2A inh: 1; EBNA-1 inhibitor: -4; HNF4A DNA FP: 2; CSN inh: -5; ZTA DNA inh: -7; A1 inh: -1

How did COC(=O)C(=N/Nc1ccccc1C(=O)OC)/C(C)=N/O do in these assays?
LANA-H2A inh: -1; EBNA-1 inhibitor: 57*; HNF4A DNA FP: 5; CSN inh: 2; ZTA DNA inh: 9; A1 inh: 0; EBNA-1 inh conf: 42*; ZTA DNA inh trip: -2

What do the screens show for `CC(=O)Nc1ccc(NC(=O)C(Sc2ccccc2)c2ccccc2)cc1` (stereo not drawn)?
LANA-H2A inh: 4; EBNA-1 inhibitor: 4; HNF4A DNA FP: -2; CSN inh: 9; ZTA DNA inh: 12; A1 inh: 1

Results for CCN1C(=O)C2(SC(NC(C)=O)=NN2C(C)=O)c2cc(C)ccc21 (stereo not drawn) ?
LANA-H2A inh: 0; EBNA-1 inhibitor: -7; HNF4A DNA FP: 1; CSN inh: 3; ZTA DNA inh: -10; A1 inh: 0

What do the screens show for `Cc1csc(NC(=O)CCCc2cccs2)n1`?
LANA-H2A inh: 181*; EBNA-1 inhibitor: -3; HNF4A DNA FP: 2; CSN inh: -2; ZTA DNA inh: 10; A1 inh: 0

What do the screens show for `COc1ccccc1N1C(=O)c2ccc(C(=O)Nc3ccccc3O)cc2C1=O`?
LANA-H2A inh: -2; EBNA-1 inhibitor: 8; HNF4A DNA FP: -1; CSN inh: 0; ZTA DNA inh: 0; A1 inh: -2

How did COc1ccc(C(=O)NC(=S)N(C)Cc2ccccc2)cc1Br do in these assays?
LANA-H2A inh: -1; EBNA-1 inhibitor: 45*; HNF4A DNA FP: 4; CSN inh: -4; ZTA DNA inh: 4; A1 inh: 0; EBNA-1 inh conf: 23; ZTA DNA inh trip: 2

How did COc1ccc(C2=CC(=O)CC(C)(C)C2)cc1 do in these assays?
LANA-H2A inh: 3; HNF4A DNA FP: 0; CSN inh: 1; ZTA DNA inh: 4; A1 inh: 0

What do the screens show for `CCOC(=O)C1CCN(C(=O)CSc2nc3ncccc3[nH]2)CC1`?
LANA-H2A inh: 5; EBNA-1 inhibitor: 6; HNF4A DNA FP: -1; CSN inh: 3; ZTA DNA inh: -1; A1 inh: 0

How did O=c1[nH][nH]cc1C=NCc1cccc(C(F)(F)F)c1 do in these assays?
LANA-H2A inh: -3; EBNA-1 inhibitor: -4; HNF4A DNA FP: 2; CSN inh: -2; ZTA DNA inh: -6; A1 inh: 1

How did CCOc1ccc(/C=N/NC(=O)C(=O)NCc2ccco2)cc1 do in these assays?
LANA-H2A inh: 0; EBNA-1 inhibitor: 34*; HNF4A DNA FP: 3; CSN inh: 3; ZTA DNA inh: -6; A1 inh: 1; EBNA-1 inh conf: -8; ZTA DNA inh trip: -2

What do the screens show for `COc1ccc(OC)c(NC(=O)CS(=O)(=O)Cc2nc(-c3ccccc3C)oc2C)c1`?
LANA-H2A inh: -8; EBNA-1 inhibitor: 57*; HNF4A DNA FP: -3; CSN inh: -2; ZTA DNA inh: 1; A1 inh: 0; EBNA-1 inh conf: -12; ZTA DNA inh trip: -2

What do the screens show for `CC1CC(C)CN(C(=O)c2cccc(S(=O)(=O)Nc3cc(C(F)(F)F)ccc3Cl)c2)C1` (stereo not drawn)?
LANA-H2A inh: -3; EBNA-1 inhibitor: 30*; HNF4A DNA FP: 1; CSN inh: -2; ZTA DNA inh: 10; A1 inh: 1; EBNA-1 inh conf: 2; ZTA DNA inh trip: -6

How did Cc1nn(-c2ccccc2)c2sc(C(=O)OCn3nnc4ccccc4c3=O)cc12 do in these assays?
EBNA-1 inhibitor: 35*; HNF4A DNA FP: -2; CSN inh: 3; ZTA DNA inh: -23; A1 inh: 1; EBNA-1 inh conf: -3; ZTA DNA inh trip: -4

What do the screens show for `COc1cccc(-c2c(C(=O)N/N=C(\C)c3ccc(Cl)s3)nnn2-c2nonc2N)c1`?
LANA-H2A inh: -5; EBNA-1 inhibitor: 35*; HNF4A DNA FP: 2; CSN inh: -3; ZTA DNA inh: -6; A1 inh: 0; EBNA-1 inh conf: 6; ZTA DNA inh trip: -7

How did COc1ccc(-c2cc(C(=O)O)c3c(C)nn(-c4ccccn4)c3n2)cc1 do in these assays?
EBNA-1 inhibitor: -9; ZTA DNA inh: 22; A1 inh: 0

Results for COc1cccc(/C=N/NC(=O)c2ccc(CN3c4cccc5cccc(c45)S3(=O)=O)cc2)c1 ?
LANA-H2A inh: 2; EBNA-1 inhibitor: 30*; HNF4A DNA FP: 2; CSN inh: 0; ZTA DNA inh: -3; A1 inh: 0; EBNA-1 inh conf: 17; ZTA DNA inh trip: 2

What do the screens show for `COc1ccc(N2CCN(C(=O)C(=O)c3cn(CC(=O)N4CCCC4)c4ccccc34)CC2)cc1`?
HNF4A DNA FP: 5; CSN inh: -1

How did C/C(=N\NC(=O)c1c(Br)c(C)nn1C)c1ccc(NC(=O)c2ccoc2C)cc1 do in these assays?
LANA-H2A inh: -2; EBNA-1 inhibitor: 63*; HNF4A DNA FP: 1; CSN inh: 1; ZTA DNA inh: 9; A1 inh: -5; EBNA-1 inh conf: 72*; ZTA DNA inh trip: 9

What do the screens show for `Cc1cccc(C)c1NC(=O)C(NC(=O)CN1C(=O)c2ccccc2C1=O)c1ccccc1` (stereo not drawn)?
LANA-H2A inh: -3; EBNA-1 inhibitor: 29*; HNF4A DNA FP: -1; CSN inh: -2; ZTA DNA inh: -4; A1 inh: 0; EBNA-1 inh conf: 7; ZTA DNA inh trip: 6

How did COc1cc(C2C(C#N)=C(N)N(c3sc4c(c3C#N)CCCC4)C3=C2C(=O)CC(C)(C)C3)cc(OC)c1OC (stereo not drawn) do in these assays?
LANA-H2A inh: 4; EBNA-1 inhibitor: 108*; HNF4A DNA FP: 4; CSN inh: 12; ZTA DNA inh: 18; A1 inh: 1; EBNA-1 inh conf: 36*; ZTA DNA inh trip: 0

Results for Clc1ccc(Cn2ncc3c(N4CCN(c5ccccc5)CC4)ncnc32)cc1 ?
HNF4A DNA FP: 1; CSN inh: 2
